Measured values from ChEMBL document CHEMBL3286209, “Synthesis and biological activities of novel pleuromutilin derivatives with a substituted thiadiazole moiety as potent drug-resistant bacteria inhibitors” (J Med Chem, 2014).
In brackets after ≈: the same amount, converted by molar mass.

Assays:
Format in all cases: functional
Staphylococcus aureus [1] = assay: Antibacterial activity against methicillin-resistant Staphylococcus aureus at 320 ug/ml after 24 hrs by Oxford cup assay; details: read-out: IZ
How it was run: (§1)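 Oxford cup diffusion using clinical isolates. Inocula are made in 0.9% saline to a McFarland standard and spread on nutrient agar. […] Inhibition zone diameter is measured after 24 h at 37 °C. Run in triplicate.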

[2] = test system: Staphylococcus epidermidis; assay: Antibacterial activity against methicillin-resistant Staphylococcus epidermidis after 48 hrs by agar dilution method
How it was run: (§2)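 Agar dilution per NCCLS using clinical isolates. Compound DMSO/water solutions are 2-fold serially diluted in water, then mixed 1:10 into hot Mueller–Hinton agar. Inocula come from blood slants, adjusted to about 10⁵−10⁶ cfu/mL in 0.90% saline, and spotted at 10 μL. Plates incubated at 36.5 °C for 48 h. MIC is the lowest concentration giving complete growth inhibition. Run in triplicate at pH 7.40.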

Streptococcus agalactiae [3] = assay: Antibacterial activity against Streptococcus agalactiae after 48 hrs by agar dilution method
How it was run: (§3)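 Agar dilution per NCCLS on Mueller–Hinton agar; compound in DMSO/water, 2-fold serial dilutions in distilled water, 2 mL dilution mixed into 18 mL hot agar. Clinical isolates from blood slants, adjusted to about 10⁵−10⁶ cfu/mL in 0.90% saline; 10 μL spotted. Incubated 36.5 °C for 48 h; MIC = lowest concentration giving complete growth inhibition. Triplicate runs.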

Escherichia coli [4] = assay: Antibacterial activity against Escherichia coli after 48 hrs by agar dilution method; how it was run: as §3
Escherichia coli [5] = assay: Antibacterial activity against Escherichia coli at 160 ug/ml after 24 hrs by Oxford cup assay; details: read-out: IZ
How it was run: (§4)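 Oxford cup diffusion: saline inoculum set by McFarland standard, spread on nutrient agar plates. […] Inhibition zone measured after 24 h at 37 °C; triplicate.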

Streptococcus agalactiae [6] = assay: Antibacterial activity against Streptococcus agalactiae at 320 ug/ml after 24 hrs by Oxford cup assay; details: read-out: IZ; how it was run: as §4
[7] = test system: Staphylococcus epidermidis; assay: Antibacterial activity against methicillin-resistant Staphylococcus epidermidis at 320 ug/ml after 24 hrs by Oxford cup assay; details: read-out: IZ; how it was run: as §1
Staphylococcus aureus [8] = assay: Antibacterial activity against methicillin-resistant Staphylococcus aureus at 160 ug/ml after 24 hrs by Oxford cup assay; details: read-out: IZ; how it was run: as §1
Staphylococcus aureus [9] = assay: Antibacterial activity against methicillin-resistant Staphylococcus aureus after 48 hrs by agar dilution method; how it was run: as §2
[10] = test system: Staphylococcus epidermidis; assay: Antibacterial activity against methicillin-resistant Staphylococcus epidermidis at 160 ug/ml after 24 hrs by Oxford cup assay; details: read-out: IZ; how it was run: as §1
Streptococcus agalactiae [11] = assay: Antibacterial activity against Streptococcus agalactiae at 160 ug/ml after 24 hrs by Oxford cup assay; details: read-out: IZ; how it was run: as §4
Escherichia coli [12] = assay: Antibacterial activity against Escherichia coli at 320 ug/ml after 24 hrs by Oxford cup assay; details: read-out: IZ; how it was run: as §4

SMILES	zone of inhibition at 320 µg/mL (Staphylococcus aureus [1]) [mm]	MIC [2] [µg/mL]	MIC (Streptococcus agalactiae [3]) [µg/mL]	MIC (Escherichia coli [4]) [µg/mL]	zone of inhibition at 160 µg/mL (Escherichia coli [5]) [mm]	zone of inhibition at 320 µg/mL (Streptococcus agalactiae [6]) [mm]	zone of inhibition at 320 µg/mL [7] [mm]	zone of inhibition at 160 µg/mL (Staphylococcus aureus [8]) [mm]	MIC (Staphylococcus aureus [9]) [µg/mL]	zone of inhibition at 160 µg/mL [10] [mm]	zone of inhibition at 160 µg/mL (Streptococcus agalactiae [11]) [mm]	zone of inhibition at 320 µg/mL (Escherichia coli [12]) [mm]
C=C[C@]1(C)C[C@@H](OC(=O)CSc2nnc(NC(=O)c3ccccc3Cl)s2)[C@]2(C)[C@H](C)CC[C@]3(CCC(=O)[C@H]32)[C@@H](C)[C@@H]1O	15	8 (≈ 12.7 µM)	2 (≈ 3.16 µM)	≥ 64	0	15.5	12.6	12.2	2 (≈ 3.16 µM)	11.9	12.7	10.3
C=C[C@]1(C)C[C@@H](OC(=O)CSc2nnc(NC(=O)c3cccc(Cl)c3)s2)[C@]2(C)[C@H](C)CC[C@]3(CCC(=O)[C@H]32)[C@@H](C)[C@@H]1O	14.7	2 (≈ 3.16 µM)	2 (≈ 3.16 µM)	32 (≈ 50.6 µM)	11.7	13.5	15	13.4	2 (≈ 3.16 µM)	12.9	12.7	12.6
C=C[C@]1(C)C[C@@H](OC(=O)CSc2nnc(NC(=O)c3ccc(Cl)cc3)s2)[C@]2(C)[C@H](C)CC[C@]3(CCC(=O)[C@H]32)[C@@H](C)[C@@H]1O	13.7	4 (≈ 6.33 µM)	4 (≈ 6.33 µM)	≥ 64	0	13.4	14.1	11.9	4 (≈ 6.33 µM)	11.3	11.4	10
C=C[C@]1(C)C[C@@H](OC(=O)CSc2nnc(NC(=O)c3ccccc3OC)s2)[C@]2(C)[C@H](C)CC[C@]3(CCC(=O)[C@H]32)[C@@H](C)[C@@H]1O	14.8	2 (≈ 3.19 µM)	4 (≈ 6.37 µM)	16 (≈ 25.5 µM)	9.96	13.4	14.2	12.2	1 (≈ 1.59 µM)	11.9	11.3	11.5
C=C[C@]1(C)C[C@@H](OC(=O)CSc2nnc(NC(=O)c3cccc(OC)c3)s2)[C@]2(C)[C@H](C)CC[C@]3(CCC(=O)[C@H]32)[C@@H](C)[C@@H]1O	13.1	4 (≈ 6.37 µM)	8 (≈ 12.7 µM)	≥ 64	9.02	12.8	13.8	11.4	8 (≈ 12.7 µM)	12.3	11.7	10.9
C=C[C@]1(C)C[C@@H](OC(=O)CSc2nnc(NC(=O)c3ccc(OC)cc3)s2)[C@]2(C)[C@H](C)CC[C@]3(CCC(=O)[C@H]32)[C@@H](C)[C@@H]1O	15.5	2 (≈ 3.19 µM)	2 (≈ 3.19 µM)	32 (≈ 51 µM)	10.7	14.3	14.4	12.2	2 (≈ 3.19 µM)	9.52	11.5	11.2
C=C[C@]1(C)C[C@@H](OC(=O)CSc2nnc(NC(=O)c3ccccc3N)s2)[C@]2(C)[C@H](C)CC[C@]3(CCC(=O)[C@H]32)[C@@H](C)[C@@H]1O	15.5	2 (≈ 3.26 µM)	4 (≈ 6.53 µM)	16 (≈ 26.1 µM)	10.1	13.8	15.2	12.9	4 (≈ 6.53 µM)	12.2	12.4	11.3
C=C[C@]1(C)C[C@@H](OC(=O)CSc2nnc(NC(=O)c3cccc(N)c3)s2)[C@]2(C)[C@H](C)CC[C@]3(CCC(=O)[C@H]32)[C@@H](C)[C@@H]1O	19.2	0.5 (≈ 0.816 µM)	0.25 (≈ 0.408 µM)	16 (≈ 26.1 µM)	12.7	18.4	17.8	17.5	0.25 (≈ 0.408 µM)	16.1	17.4	13.7
C=C[C@]1(C)C[C@@H](OC(=O)CSc2nnc(NC(=O)c3ccc(N)cc3)s2)[C@]2(C)[C@H](C)CC[C@]3(CCC(=O)[C@H]32)[C@@H](C)[C@@H]1O	13.2	1 (≈ 1.63 µM)	2 (≈ 3.26 µM)	16 (≈ 26.1 µM)	10.7	14	14.8	11.4	2 (≈ 3.26 µM)	12.1	12.3	12.2
C=C[C@]1(C)C[C@@H](OC(=O)CSc2nnc(NC(=O)CN(C)C)s2)[C@]2(C)[C@H](C)CC[C@]3(CCC(=O)[C@H]32)[C@@H](C)[C@@H]1O	17.6	2 (≈ 3.46 µM)	2 (≈ 3.46 µM)	32 (≈ 55.3 µM)	10.1	14.5	16	15.4	1 (≈ 1.73 µM)	14.3	11.5	12
C=C[C@]1(C)C[C@@H](OC(=O)CSc2nnc(NC(=O)CN(CC)CC)s2)[C@]2(C)[C@H](C)CC[C@]3(CCC(=O)[C@H]32)[C@@H](C)[C@@H]1O	12.3	4 (≈ 6.59 µM)	8 (≈ 13.2 µM)	64 (≈ 105 µM)	9.13	12.7	12.8	11	8 (≈ 13.2 µM)	11.5	10.4	10.2
C=C[C@]1(C)C[C@@H](OC(=O)CSc2nnc(NC(=O)CN3CCCC3)s2)[C@]2(C)[C@H](C)CC[C@]3(CCC(=O)[C@H]32)[C@@H](C)[C@@H]1O	13.2	4 (≈ 6.61 µM)	2 (≈ 3.31 µM)	32 (≈ 52.9 µM)	9.86	13.8	12.8	13.1	4 (≈ 6.61 µM)	10.5	12.8	11.1
C=C[C@]1(C)C[C@@H](OC(=O)CSc2nnc(NC(=O)CN3CCOCC3)s2)[C@]2(C)[C@H](C)CC[C@]3(CCC(=O)[C@H]32)[C@@H](C)[C@@H]1O	15.4	8 (≈ 12.9 µM)	4 (≈ 6.44 µM)	≥ 64	0	13.2	10.8	13.4	1 (≈ 1.61 µM)	0	10.9	11.9
C=C[C@]1(C)C[C@@H](OC(=O)CSc2nnc(NC(=O)CN3CCN(C)CC3)s2)[C@]2(C)[C@H](C)CC[C@]3(CCC(=O)[C@H]32)[C@@H](C)[C@@H]1O	12	4 (≈ 6.31 µM)	8 (≈ 12.6 µM)	16 (≈ 25.2 µM)	10.6	12.6	13.1	11	8 (≈ 12.6 µM)	10.7	11.2	11.2
CC[C@]1(C)C[C@@H](OC(=O)CSc2nnc(N)[nH]2)[C@]2(C)[C@H](C)CC[C@]3(CCC(=O)[C@H]32)[C@@H](C)[C@@H]1O [AZAMULIN]	18	0.5 (≈ 1.04 µM)	0.125 (≈ 0.261 µM)	4 (≈ 8.36 µM)	16	18.9	17	16.5	0.5 (≈ 1.04 µM)	15.4	17.2	17.2
